Test results reported in ChEMBL document CHEMBL1799916, “Novel 3,5-bis(bromohydroxybenzylidene)piperidin-4-ones as coactivator-associated arginine methyltransferase 1 inhibitors: enzyme selectivity and cellular activity” (J Med Chem, 2011).
Calls of active or inactive are those of the source. The calls are words filed in the database; no cut-off is given here.

Experiments:
[1] = molecular target: T1, Histone-arginine methyltransferase CARM1 (Homo sapiens) (UniProt Q86X55); experiment: Inhibition of CARM1-mediated methylation of PABP1 at 20 uM after 90 mins by scintillation counting in presence of S-adenosyl-l-[methyl-3H]methionine
T1 sequence (whole entry): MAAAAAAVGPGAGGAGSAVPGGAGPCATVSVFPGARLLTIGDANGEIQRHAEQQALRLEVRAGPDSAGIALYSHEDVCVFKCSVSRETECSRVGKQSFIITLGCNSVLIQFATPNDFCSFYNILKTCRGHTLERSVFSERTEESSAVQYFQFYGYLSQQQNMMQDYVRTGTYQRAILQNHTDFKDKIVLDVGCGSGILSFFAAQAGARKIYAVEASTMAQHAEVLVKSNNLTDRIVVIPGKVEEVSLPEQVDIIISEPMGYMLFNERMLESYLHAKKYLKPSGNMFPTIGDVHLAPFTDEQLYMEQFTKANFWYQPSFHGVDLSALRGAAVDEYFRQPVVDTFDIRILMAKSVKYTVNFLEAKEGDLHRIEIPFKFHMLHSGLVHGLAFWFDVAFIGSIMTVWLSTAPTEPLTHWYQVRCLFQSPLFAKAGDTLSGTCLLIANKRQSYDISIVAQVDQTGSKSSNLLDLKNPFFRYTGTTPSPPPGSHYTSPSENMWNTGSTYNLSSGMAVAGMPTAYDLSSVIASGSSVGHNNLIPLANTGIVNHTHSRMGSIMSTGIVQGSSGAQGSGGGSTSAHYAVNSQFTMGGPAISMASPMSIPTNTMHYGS
Procedure, shortened: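 Recombinant CARM1 with PABP1 substrate in PBS pH 7.4 containing [³H]AdoMet, compound at 20 μM. Incubated 90 min at 30 °C, then SDS-PAGE, PVDF transfer and overnight film fluorography. Substrate bands cut out for scintillation counting.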

[2] = molecular target: T2, Histone-arginine methyltransferase CARM1 (Homo sapiens, UniProt Q86X55); experiment: Inhibition of CARM1-mediated methylation of PABP1 after 90 mins by scintillation counting in presence of S-adenosyl-l-[methyl-3H]methionine
T2 sequence (Q86X55 whole entry): T1 sequence (whole entry)

[3] = molecular target: Protein arginine N-methyltransferase 1 (Homo sapiens, UniProt Q99873); experiment: Inhibition of PRMT1-mediated methylation of NPL3 after 90 mins by scintillation counting in presence of S-adenosyl-l-[methyl-3H]methionine
[4] = molecular target: T3, Histone-lysine N-methyltransferase SETD7 (Homo sapiens, UniProt Q8WTS6); experiment: Inhibition of SET7-mediated methylation of histone H3 after 90 mins by scintillation counting in presence of S-adenosyl-l-[methyl-3H]methionine
T3 sequence (Q8WTS6 whole entry): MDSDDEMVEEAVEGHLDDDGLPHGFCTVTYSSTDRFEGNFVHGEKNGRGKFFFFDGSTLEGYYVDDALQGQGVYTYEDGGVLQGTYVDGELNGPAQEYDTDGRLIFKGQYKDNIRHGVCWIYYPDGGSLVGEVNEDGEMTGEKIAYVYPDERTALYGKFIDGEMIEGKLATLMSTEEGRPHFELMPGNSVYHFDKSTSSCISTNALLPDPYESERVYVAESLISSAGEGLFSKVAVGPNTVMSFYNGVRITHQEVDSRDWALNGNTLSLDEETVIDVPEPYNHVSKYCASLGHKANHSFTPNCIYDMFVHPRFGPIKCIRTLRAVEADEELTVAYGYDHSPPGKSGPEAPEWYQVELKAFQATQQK

Protein arginine N-methyltransferase 1, sequence (Q99873 whole entry): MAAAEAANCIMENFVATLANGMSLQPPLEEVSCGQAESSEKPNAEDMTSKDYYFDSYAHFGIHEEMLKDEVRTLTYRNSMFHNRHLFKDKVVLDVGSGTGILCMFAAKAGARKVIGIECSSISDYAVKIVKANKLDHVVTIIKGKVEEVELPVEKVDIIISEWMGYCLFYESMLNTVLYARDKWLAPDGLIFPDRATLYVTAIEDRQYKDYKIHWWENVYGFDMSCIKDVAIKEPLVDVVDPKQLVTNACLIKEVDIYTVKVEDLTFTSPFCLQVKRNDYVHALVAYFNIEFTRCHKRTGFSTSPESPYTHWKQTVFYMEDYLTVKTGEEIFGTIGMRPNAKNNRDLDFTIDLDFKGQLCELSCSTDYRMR

Compound | inhibition [1] | IC50 [2] [µM] | IC50 [3] [µM] | IC50 [4] [µM]
COc1ccc(CN2C/C(=C\c3ccc(O)c(Br)c3)C(=O)/C(=C/c3ccc(O)c(Br)c3)C2)cc1 | inactive |  |  | 
Cc1ccccc1CN1C/C(=C\c2ccc(O)c(Br)c2)C(=O)/C(=C/c2ccc(O)c(Br)c2)C1 |  | 10.3 | > 667 | > 667
COc1ccccc1CN1C/C(=C\c2ccc(O)c(Br)c2)C(=O)/C(=C/c2ccc(O)c(Br)c2)C1 | inactive |  |  | 
O=C1/C(=C/c2ccc(O)c(Br)c2)CN(Cc2ccc(Cl)cc2)C/C1=C\c1ccc(O)c(Br)c1 |  | 12.2 | > 667 | > 600
Cc1ccc(CN2C/C(=C\c3ccc(O)c(Br)c3)C(=O)/C(=C/c3ccc(O)c(Br)c3)C2)cc1 | inactive | 11.9 | > 667 | > 333
COc1cccc(CN2C/C(=C\c3ccc(O)c(Br)c3)C(=O)/C(=C/c3ccc(O)c(Br)c3)C2)c1 | inactive |  |  | 

Further lines, results first:

inhibition [1] | IC50 [2] [µM] | IC50 [3] [µM] | IC50 [4] [µM] | Compound
inactive | 16 | > 667 | > 667 | O=C1/C(=C/c2ccc(O)c(Br)c2)CN(CCCc2ccccc2)C/C1=C\c1ccc(O)c(Br)c1
 | 12.5 | > 667 | > 667 | O=C1/C(=C/c2ccc(O)c(Br)c2)CN(Cc2ccccc2Cl)C/C1=C\c1ccc(O)c(Br)c1
 | 14.8 | > 667 | > 667 | O=C1/C(=C/c2ccc(O)c(Br)c2)CN(CCc2ccccc2)C/C1=C\c1ccc(O)c(Br)c1
